In brackets after ≈: the same amount, converted by molar mass. Numbered stars: 1 amine (or outer) side, 2 acyl side, 3 side chain; on linkers, the order of the positions; unused ones are H or OH. Bridge positions count the residues as written; N and C are the ends. Square brackets hold non-standard residues; d marks the D form. Peptide text beside a SMILES is read from it. * marks the point of attachment. Benzoyl(4-OPh) = O=C(c1ccc(Oc2ccccc2)cc1)*; Benzoyl(4-Ph) = O=C(c1ccc(-c2ccccc2)cc1)*; Phe(4-NH2) = Nc1ccc(C[C@H](N)C(=O)O)cc1; NH(2-ClPh) = Clc1ccccc1N*; Octanoyl = CCCCCCCC(=O)*; Dab = NCC[C@H](N)C(=O)O; CO = O=C([*:1])[*:2]
How the values were obtained:
Escherichia coli [1] = assay: Antibacterial activity against Escherichia coli ATCC 25922 after 18 hrs by 2 fold serial dilution method; type: functional; settings: ATCC 25922, 18 h
Summary of the method: (§1)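 Overnight cultures in nutrient or Mueller Hinton broth at 37 °C with shaking, diluted 50-fold into fresh MHB and grown 1.5–3 h to mid-log. Inoculum 5×10^5 CFU/mL in 2-fold serial dilutions, final range 32 to 0.015 μg/mL. MIC read visually after 18 h at 37 °C as the lowest concentration with no visible growth.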

Pseudomonas aeruginosa [2] = assay: Antibacterial activity against clinical isolate polymyxin resistant Pseudomonas aeruginosa PA9704 after 18 hrs by 2 fold serial dilution method; type: functional; settings: PA9704, 18 h
Summary of the method: (§2)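 Polymyxin-resistant clinical isolates were grown overnight at 37 °C in NB or MHB with shaking, diluted 50-fold in MHB and grown 1.5–3 h to mid-log phase. The inoculum was 5×10^5 CFU/mL. Compounds were 2-fold broth serial dilutions, final 32 to 0.015 μg/mL; the polymyxin controls ran 128–0.06 μg/mL. The MIC was the lowest concentration with no visible growth after 18 h at 37 °C.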

[3] = Cytotoxicity against primary human proximal tubule cells assessed as GGT release at 100 ug/mL by Western blot analysis
Klebsiella pneumoniae [4] = assay: Antibacterial activity against multidrug resistant Klebsiella pneumoniae ATCC 700603 after 18 hrs by 2 fold serial dilution method; type: functional; settings: Klebsiella pneumoniae, 700603, 18 h
Summary of the method: (§3)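 Overnight cultures at 37 °C in nutrient or Mueller Hinton broth with shaking were diluted 50-fold in MHB and grown 1.5–3 h to mid-log phase. The inoculum was 5×10^5 CFU/mL in MHB. Compounds were 2-fold serially diluted, final 32 to 0.015 μg/mL. After 18 h at 37 °C, the MIC was read visually as the lowest concentration with no visible growth.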

[5] = Cytotoxicity against HK2 cells assessed as LDH release by Western blot analysis; type: cell-based, HK-2; settings: human, primary human renal proximal tubule epithelial cells; read-out: CC50
[6] = Cytotoxicity against HK2 cells assessed as LDH release by Western blot analysis; settings: human, hk-2
[7] = Cytotoxicity against human HepG2 cells after 24 hrs by resazurin assay; type: cell-based; settings: HepG2 cells
Pseudomonas aeruginosa [8] = assay: Antibacterial activity against Pseudomonas aeruginosa ATCC 27853 after 18 hrs by 2 fold serial dilution method; type: functional; settings: ATCC 27853, 18 h; summary of the method: as §1
Pseudomonas aeruginosa [9] = assay: Antibacterial activity against clinical isolate polymyxin resistant Pseudomonas aeruginosa FADDI-PA070 after 18 hrs by 2 fold serial dilution method; type: functional; settings: FADDI-PA070, 18 h; summary of the method: as §2
Klebsiella pneumoniae [10] = assay: Antibacterial activity against Klebsiella pneumoniae ATCC 13883 after 18 hrs by 2 fold serial dilution method; type: functional; settings: ATCC 13883, 18 h; summary of the method: as §1
[11] = Cytotoxicity against HK2 cells assessed as GGT release by Western blot analysis; type: cell-based, HK-2; settings: human, primary human renal proximal tubule epithelial cells; read-out: CC50
Acinetobacter baumannii [12] = assay: Antibacterial activity against Acinetobacter baumannii ATCC 19606 after 18 hrs by 2 fold serial dilution method; type: functional; settings: ATCC 19606, 18 h; summary of the method: as §1
Klebsiella pneumoniae [13] = assay: Antibacterial activity against clinical isolate carbapenem and polymyxin resistant Klebsiella pneumoniae Koprana 100650661:1 after 18 hrs by 2 fold serial dilution method; type: functional; settings: Koprana 100650661:1, 18 h; summary of the method: as §2
Staphylococcus aureus [14] = assay: microbe, parasite or virus in culture; settings: ATCC 25923, 18 h
Acinetobacter baumannii [15] = assay: Antibacterial activity against clinical isolate carbapenem and polymyxin resistant Acinetobacter baumannii Ptyela 100734512:2 after 18 hrs by 2 fold serial dilution method; type: functional; settings: Ptyela 100734512:2, 18 h; summary of the method: as §2
Klebsiella pneumoniae [16] = assay: Antibacterial activity against clinical isolate carbapenem and polymyxin resistant Klebsiella pneumoniae 138-16357-20362 after 18 hrs by 2 fold serial dilution method; type: functional; settings: 138-16357-20362, 18 h; summary of the method: as §2
[17] = Cytotoxicity against HEK293 cells after 24 hrs by resazurin assay; type: cell-based; settings: human, HEK293 cells
Klebsiella pneumoniae [18] = assay: Antibacterial activity against Klebsiella pneumoniae ATCC BAA-2146 expressing NDM-1 after 18 hrs by 2 fold serial dilution method; type: functional; settings: ATCC BAA-2146, 18 h; summary of the method: as §3
Pseudomonas aeruginosa [19] = assay: Antibacterial activity against Pseudomonas aeruginosa IFO3080; type: functional
Escherichia coli [20] = assay: Antibacterial activity against Escherichia coli IFO12734; type: functional
Staphylococcus aureus [21] = assay: Antibacterial activity against Staphylococcus aureus; type: functional
Pseudomonas aeruginosa [22] = assay: Antibacterial activity against Pseudomonas aeruginosa; type: functional
Escherichia coli [23] = assay: Antibacterial activity against Escherichia coli; type: functional

Compound	MIC (Escherichia coli [1]) [µg/mL]	MIC (Pseudomonas aeruginosa [2]) [µg/mL]	MIC (Klebsiella pneumoniae [4]) [µg/mL]	CC50 [5] [µg/mL]	CC50 at 24 h [7] [µM]	MIC (Pseudomonas aeruginosa [8]) [µg/mL]	MIC (Pseudomonas aeruginosa [9]) [µg/mL]	MIC (Klebsiella pneumoniae [10]) [µg/mL]	CC50 [11] [µg/mL]	MIC (Acinetobacter baumannii [12]) [µg/mL]	MIC (Klebsiella pneumoniae [13]) [µg/mL]	MIC (Staphylococcus aureus [14]) [µg/mL]	MIC (Acinetobacter baumannii [15]) [µg/mL]	MIC (Klebsiella pneumoniae [16]) [µg/mL]	CC50 at 24 h [17] [µM]	MIC (Klebsiella pneumoniae [18]) [µg/mL]	also measured
CC(C)C[C@@H]1NC(=O)[C@@H](Cc2ccccc2)NC(=O)[C@H](CCN)NC(=O)[C@@H](NC(=O)[C@H](CCN)NC(=O)[C@@H](NC(=O)[C@H](CCN)NC(=O)c2ccc(Oc3ccccc3)cc2)[C@@H](C)O)CCNC(=O)[C@H]([C@@H](C)O)NC(=O)[C@H](CCN)NC(=O)[C@H](CCN)NC1=O ({Benzoyl(4-OPh)}-[Dab]T[Dab][Dab][Dab][dF]L[Dab][Dab]T; lactam 4-C)	0.5 (≈ 0.397 µM)	32 (≈ 25.4 µM)	0.5 (≈ 0.397 µM)	> 128	287	1 (≈ 0.794 µM)	8 (≈ 6.35 µM)	0.5 (≈ 0.397 µM)	> 128	0.5 (≈ 0.397 µM)	> 32	> 32	16 (≈ 12.7 µM)	> 32	296	0.5 (≈ 0.397 µM)	Activity [3]: Non-toxic; Activity [6]: Non-toxic
CCCCCCCC(=O)N[C@@H](CCN)C(=O)N[C@H](C(=O)N[C@@H](CCN)C(=O)N[C@H]1CCNC(=O)[C@H]([C@@H](C)O)NC(=O)[C@H](CCN)NC(=O)[C@H](CCN)NC(=O)[C@H](CC(C)C)NC(=O)[C@@H](Cc2ccccc2)NC(=O)[C@H](CCN)NC1=O)[C@@H](C)O (Octanoyl-[Dab]T[Dab][Dab][Dab][dF]L[Dab][Dab]T; lactam 4-C)	0.5 (≈ 0.42 µM)	> 128	1 (≈ 0.841 µM)	–	> 300	1 (≈ 0.841 µM)	> 32	2 (≈ 1.68 µM)	–	0.5 (≈ 0.42 µM)	> 128	> 128	> 64	> 128	–	0.5 (≈ 0.42 µM)	MIC (Pseudomonas aeruginosa [19]): 1 µM (≈ 1.19 µg/mL); MIC (Escherichia coli [20]): 0.5 µM (≈ 0.595 µg/mL)
CCCCCCCC(=O)N[C@@H](CCN)C(=O)N[C@H](C(=O)NCC(=O)N[C@H]1CCNC(=O)[C@H]([C@@H](C)O)NC(=O)[C@H](CCN)NC(=O)[C@H](CCN)NC(=O)[C@H](CC(C)C)NC(=O)[C@@H](Cc2ccccc2)NC(=O)[C@H](CCN)NC1=O)[C@@H](C)O (Octanoyl-[Dab]TG[Dab][Dab][dF]L[Dab][Dab]T; lactam 4-C)	0.5 (≈ 0.436 µM)	> 32	1 (≈ 0.872 µM)	122 (≈ 106 µM)	> 300	2 (≈ 1.74 µM)	> 32	0.5 (≈ 0.436 µM)	> 128	1 (≈ 0.872 µM)	> 32	> 64	> 32	> 32	> 300	0.5 (≈ 0.436 µM)	–
CCCCCCCC(=O)N[C@H](C(=O)N[C@@H](CCN)C(=O)N[C@H]1CCNC(=O)[C@H]([C@@H](C)O)NC(=O)[C@H](CCN)NC(=O)[C@H](CCN)NC(=O)[C@H](CC(C)C)NC(=O)[C@@H](Cc2ccccc2)NC(=O)[C@H](CCN)NC1=O)[C@@H](C)O [Octanoyl Polymixin B nonapeptide] (Octanoyl-T[Dab][Dab][Dab][dF]L[Dab][Dab]T; lactam 3-C)	1 (≈ 0.918 µM)	> 32	2 (≈ 1.84 µM)	–	> 300	0.5 (≈ 0.459 µM)	> 32	1 (≈ 0.918 µM)	–	2 (≈ 1.84 µM)	> 32	> 32	> 32	> 32	–	2 (≈ 1.84 µM)	MIC (Staphylococcus aureus [21]): > 16 µg/mL; MIC (Pseudomonas aeruginosa [22]): 4 µg/mL (≈ 3.67 µM); MIC (Escherichia coli [23]): 0.03 µg/mL (≈ 0.0275 µM)
CCCCCCCC(=O)N[C@@H](CCN)C(=O)N[C@H](C(=O)N[C@@H](CCN)C(=O)N[C@H]1CCNC(=O)[C@H]([C@@H](C)O)NC(=O)[C@H](Cc2ccc(N)cc2)NC(=O)[C@H](CCN)NC(=O)[C@H](CC(C)C)NC(=O)[C@@H](Cc2ccccc2)NC(=O)[C@H](CCN)NC1=O)[C@@H](C)O (Octanoyl-[Dab]T[Dab][Dab][Dab][dF]L[Dab][Phe(4-NH2)]T; lactam 4-C)	16 (≈ 12.8 µM)	> 32	16 (≈ 12.8 µM)	–	> 300	32 (≈ 25.6 µM)	> 32	> 32	–	> 32	> 32	> 32	> 32	> 32	–	16 (≈ 12.8 µM)	–
CC(C)C[C@@H]1NC(=O)[C@@H](Cc2ccccc2)NC(=O)[C@H](CCN)NC(=O)[C@@H](NC(=O)[C@H](CCN)NC(=O)[C@@H](NC(=O)[C@H](CCN)NC(=O)c2ccc(-c3ccccc3)cc2)[C@@H](C)O)CCNC(=O)[C@H]([C@@H](C)O)NC(=O)[C@H](CCN)NC(=O)[C@H](CCN)NC1=O ({Benzoyl(4-Ph)}-[Dab]T[Dab][Dab][Dab][dF]L[Dab][Dab]T; lactam 4-C)	0.5 (≈ 0.402 µM)	> 32	1 (≈ 0.804 µM)	> 128	298	1 (≈ 0.804 µM)	8 (≈ 6.43 µM)	0.5 (≈ 0.402 µM)	> 128	0.5 (≈ 0.402 µM)	> 32	> 32	8 (≈ 6.43 µM)	> 32	297	0.5 (≈ 0.402 µM)	Activity [3]: Non-toxic; Activity [6]: Non-toxic
CCCCCCCC(=O)N[C@@H](CCN)C(=O)N[C@H](C(=O)N[C@H](CO)C(=O)N[C@H]1CCNC(=O)[C@H]([C@@H](C)O)NC(=O)[C@H](CCN)NC(=O)[C@H](CCN)NC(=O)[C@H](CC(C)C)NC(=O)[C@@H](Cc2ccccc2)NC(=O)[C@H](CCN)NC1=O)[C@@H](C)O (Octanoyl-[Dab]T[dS][Dab][Dab][dF]L[Dab][Dab]T; lactam 4-C)	4 (≈ 3.4 µM)	> 32	2 (≈ 1.7 µM)	–	> 300	2 (≈ 1.7 µM)	> 32	0.5 (≈ 0.425 µM)	–	1 (≈ 0.85 µM)	> 32	> 32	> 32	> 32	–	16 (≈ 13.6 µM)	–
CC(C)C[C@@H]1NC(=O)[C@@H](Cc2ccccc2)NC(=O)[C@H](CCN)NC(=O)[C@@H](NC(=O)[C@@H](CO)NC(=O)[C@@H](NC(=O)[C@H](CCN)NC(=O)Nc2ccccc2Cl)[C@@H](C)O)CCNC(=O)[C@H]([C@@H](C)O)NC(=O)[C@H](CCN)NC(=O)[C@H](CCN)NC1=O ({NH(2-ClPh)-CO}-[Dab]T[dS][Dab][Dab][dF]L[Dab][Dab]T; lactam 4-C)	32 (≈ 26.6 µM)	> 32	16 (≈ 13.3 µM)	–	> 300	8 (≈ 6.65 µM)	> 32	32 (≈ 26.6 µM)	–	> 32	> 32	> 32	> 32	> 32	–	> 32	–
CCCCCCCC(=O)N[C@@H](CCN)C(=O)N[C@H](C(=O)N[C@@H](CCN)C(=O)N[C@H]1CCNC(=O)[C@H]([C@@H](C)O)NC(=O)[C@H](CCN)NC(=O)[C@H](CCNC(=O)[C@@H](N)CCC(=O)O)NC(=O)[C@H](CC(C)C)NC(=O)[C@@H](Cc2ccccc2)NC(=O)[C@H](CCN)NC1=O)[C@@H](C)O (Octanoyl-[Dab]T[Dab][Dab][Dab][dF]L[Dab](Glu)[Dab]T; lactam 4-C)	1 (≈ 0.758 µM)	> 32	4 (≈ 3.03 µM)	–	> 300	8 (≈ 6.07 µM)	> 32	8 (≈ 6.07 µM)	–	4 (≈ 3.03 µM)	> 32	> 32	> 32	> 32	–	4 (≈ 3.03 µM)	–

From ChEMBL document CHEMBL3774373, “Activity and Predicted Nephrotoxicity of Synthetic Antibiotics Based on Polymyxin B” (J Med Chem, 2016)
